Key:
[1] = biological target: T1, Heat shock protein HSP 90-beta (Homo sapiens, UniProt P08238); experiment: Inhibitory activity against Hsp90 in human breast cancer SKBr3 cell line; format: cell-based
[2] = biological target: T1, Heat shock protein HSP 90-beta; experiment: Inhibition of Her2 degradation in human breast cancer SKBr3 cell line; format: functional, cell-based
Outline: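 Fixed in cold methanol, blocked, then probed overnight at 4 °C with anti-Her2, then HRP anti-rabbit and ECL luminescence. Normal rabbit IgG background was subtracted.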

[3] = biological target: T1, Heat shock protein HSP 90-beta; experiment: Inhibitory activity against Hsp90 in human breast cancer MDA-MB-468 cell line; format: cell-based
MDA-MB-468 [4] = experiment: Growth inhibition in human breast cancer MDA-MB-468 cell line using SRB; format: functional, cell-based
Outline: (§1)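 Sulforhodamine B growth assay. Plating densities were 6000 (SKBr3), 8000 (MDA-MB-468) or 10,000 (MRC-5) cells/well, attached overnight. Drug, added in triplicate, was 1:1 serially diluted with DMSO or PBS vehicle. Exposure lasted 72 h, then cells were fixed with TCA and stained with 0.4% SRB.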

MDA-MB-468 [5] = experiment: Antimitotic activity in human breast cancer MDA-MB-468 cell line; format: functional, cell-based
Outline: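 MDA-MB-468 cells seeded at 8000/well, attached overnight, then exposed to drug or DMSO vehicle for 24 h at 37 °C, 5% CO2. Cells fixed in cold methanol, blocked, then probed with Tg-3 antibody against mitotically phosphorylated nucleolin, followed by HRP anti-mouse IgM and ECL luminescence. IC50 taken as the concentration that doubles luminescence over vehicle.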

SK-BR-3 = experiment: Growth inhibition in human breast cancer SKBr3 cell line using SRB; format: functional, cell-based
MRC5 = experiment: Cytotoxicity against normal lung fibroblast MRC5 cell line; format: functional, cell-based; conditions: Homo sapiens; outline: as §1
[6] = Solubility in water; format: physicochemical
[7] = biological target: Heat shock protein HSP 90 (Mus musculus); experiment: Binding affinity to Hsp90 in mouse lung tissue
[8] = biological target: Heat shock protein HSP 90 (Mus musculus); experiment: Binding affinity to Hsp90 in mouse heart tissue

T1 sequence (P08238 whole entry): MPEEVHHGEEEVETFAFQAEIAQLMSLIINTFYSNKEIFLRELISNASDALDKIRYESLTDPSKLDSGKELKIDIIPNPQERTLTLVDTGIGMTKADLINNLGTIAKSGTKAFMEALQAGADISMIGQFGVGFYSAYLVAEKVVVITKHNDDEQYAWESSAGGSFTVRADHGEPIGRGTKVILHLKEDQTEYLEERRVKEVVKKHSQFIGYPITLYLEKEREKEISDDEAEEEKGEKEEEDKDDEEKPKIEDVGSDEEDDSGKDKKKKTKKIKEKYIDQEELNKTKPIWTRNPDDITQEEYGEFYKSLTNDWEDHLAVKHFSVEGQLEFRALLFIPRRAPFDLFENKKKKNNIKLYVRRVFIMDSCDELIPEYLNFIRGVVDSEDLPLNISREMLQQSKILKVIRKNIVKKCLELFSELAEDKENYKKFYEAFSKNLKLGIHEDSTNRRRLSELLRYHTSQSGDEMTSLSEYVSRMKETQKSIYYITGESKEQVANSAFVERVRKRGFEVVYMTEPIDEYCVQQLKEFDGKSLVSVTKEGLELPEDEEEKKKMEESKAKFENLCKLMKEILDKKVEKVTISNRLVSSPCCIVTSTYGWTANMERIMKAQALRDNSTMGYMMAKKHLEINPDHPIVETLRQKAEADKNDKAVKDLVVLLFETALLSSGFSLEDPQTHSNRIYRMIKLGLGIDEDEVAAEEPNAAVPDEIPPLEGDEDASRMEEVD

| SMILES | EC50 [1] [nM] | IC50 [2] [nM] | EC50 [3] [nM] | IC50 (MDA-MB-468 [4]) [nM] | IC50 (MDA-MB-468 [5]) [nM] | IC50 (SK-BR-3) [nM] | IC50 (MRC5) [nM] | solubility [6] [µg/mL] | EC50 [7] [nM] | EC50 [8] [nM] |
| --- | --- | --- | --- | --- | --- | --- | --- | --- | --- | --- |
| C#CCCCn1c(Cc2cc3c(cc2Br)OCO3)nc2c(N)nc(F)nc21 | 56.5 | 210 | 30.5 | 350 | 310 | 215 |  |  |  |  |
| C#CCCCn1c(Cc2cc(OC)c(OC)cc2Cl)nc2c(N)nc(F)nc21 | 4600 | 30000 | 4500 | 27300 | > 50000 | 20600 |  |  |  |  |
| CC(C)NCCCn1c(Cc2cc3c(cc2I)OCO3)nc2c(N)nc(F)nc21 | 50.4 | 80 | 39.1 | 90 | 100 | 45 | > 5000 | > 5000 | 2400 | 6900 |
| C#CCCCn1c(Cc2cc3c(cc2Cl)OCO3)nc2c(N)nc(F)nc21 | 77.2 | 300 | 51.2 | 440 | 450 | 250 |  |  |  |  |
| C#CCCCn1c(Cc2cc(OC)c(OC)cc2I)nc2c(N)nc(F)nc21 | > 15000 | > 50000 | > 15000 | > 50000 | > 50000 | > 50000 |  |  |  |  |
| C#CCCCn1c(Sc2cc3c(cc2Br)OCO3)nc2c(N)ncnc21 | 50.4 | 365 | 77.1 | 560 | 530 |  |  |  |  |  |
| C#CCCCn1c(Cc2cc(OC)c(OC)cc2Br)nc2c(N)nc(F)nc21 | > 15000 | > 50000 | > 15000 | > 50000 | > 50000 | 55000 |  |  |  |  |
| C#CCCCn1c(Sc2cc3c(cc2I)OCO3)nc2c(N)ncnc21 | 10.8 | 100 | 10.9 | 170 | 184 | 90 |  |  |  |  |
| C#CCCCn1c(Cc2cc3c(cc2I)OCO3)nc2c(N)nc(F)nc21 | 22.3 | 90 | 23.7 | 150 | 180 | 90 |  |  |  |  |
| CC(C)NCCCn1c(Sc2cc3c(cc2Br)OCO3)nc2c(N)ncnc21 |  |  |  | 270 | 375 | 142 |  | > 5000 |  |  |
| CC(C)NCCCn1c(Sc2cc3c(cc2I)OCO3)nc2c(N)ncnc21 [PU-H71] |  |  |  | 58 | 70 |  | 1000 | > 5000 |  |  |
